Measurements reported in ChEMBL document CHEMBL4041475, “Novel 2-arylazoimidazole derivatives as inhibitors of Trypanosoma cruzi proliferation: Synthesis and evaluation of their biological activity” (Eur J Med Chem, 2017).
Calls of active or inactive are those of the source. The rule behind the calls is not given here.

Tests used:
Trypanosoma cruzi [1] = assay: Trypanocidal activity against Trypanosoma cruzi TCC epimastigotes at 1 to 15 uM supplemented with fresh medium containing compound every 9 to 10 days by haemocytometric method; format: functional
Outline: (§1)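 TCC strain epimastigotes grown at 28 °C in Diamond medium with haemin and 10% FBS. Seeded at 10×10⁶/mL in duplicate with 1, 5, 10 or 15 μM compound, alongside untreated cultures. Counted daily in a haemocytometer. Every ~9–10 days, re-diluted to 5×10⁶/mL in fresh compound-containing medium to start a new round.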

Trypanosoma cruzi [2] = assay: Trypanocidal activity against Trypanosoma cruzi TCC epimastigotes assessed as parasite duplication time at 15 uM measured after 9 to 10 days (reference value: 2 day); format: functional; outline: as §1
Trypanosoma cruzi [3] = assay: Trypanocidal activity against Trypanosoma cruzi TCC epimastigotes assessed as effect on parasite motility at 1 to 15 uM supplemented with fresh medium containing compound every 9 to 10 days measured on third week; format: functional; outline: as §1
Trypanosoma cruzi [4] = assay: Trypanocidal activity against Trypanosoma cruzi RA tripamastigote bloodstream forms infected in Balb/c mouse assessed as mouse survival at 100 mg/kg, po administered on day 9 post infection for 5 consecutive days measured daily during compound dosing up to 45 days post infection; format: functional
Outline: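 Male Balb/c mice (6–8 weeks, groups of six) were infected intraperitoneally with 100 bloodstream trypomastigotes harvested from CF1 mice. Oral dosing at 100 mg/kg/day for five consecutive days began once circulating parasites were confirmed microscopically, on day 9 p.i. Drugs were suspended in 0.1 M PBS (pH 7.2), prepared fresh daily; vehicle served as negative control. Mortality was recorded daily to 45 days p.i.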

Trypanosoma cruzi [5] = assay: Trypanocidal activity against Trypanosoma cruzi TCC epimastigotes assessed as effect on parasite viability at 1 to 15 uM supplemented with fresh medium containing compound every 9 to 10 days measured on third week by maximal parasite density; format: functional; outline: as §1
Trypanosoma cruzi [6] = assay: Trypanocidal activity against Trypanosoma cruzi RA tripamastigote bloodstream forms infected in Balb/c mouse assessed as reduction in parasitaemia at 100 mg/kg, po administered on day 9 post infection for 5 consecutive days measured on day 35 post infection relative to control; format: functional
Outline: (§2)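 Balb/c males, 6–8 weeks, groups of six, infected i.p. with 100 RA strain bloodstream trypomastigotes. Oral dosing for 5 consecutive days once parasites were circulating, in 0.1 M PBS pH 7.2, with vehicle as negative control. Tail-vein blood (5 μl) diluted 1:10 in NH₄Cl/Tris lysis buffer and counted in a haemocytometer every other day.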

Trypanosoma cruzi [7] = assay: Trypanocidal activity against Trypanosoma cruzi TCC epimastigotes assessed as parasite duplication time at 1 to 15 uM supplemented with fresh medium containing compound every 9 to 10 days measured on third week; format: functional; outline: as §1
Trypanosoma cruzi [8] = assay: Trypanocidal activity against Trypanosoma cruzi TCC epimastigotes assessed as maximal parasite density at 15 uM measured after 9 to 10 days by haemocytometric method (reference value: 45 10^6/ml); format: functional; outline: as §1
Trypanosoma cruzi [9] = assay: Trypanocidal activity against Trypanosoma cruzi TCC epimastigotes assessed as maximal parasite density at 1 to 15 uM supplemented with fresh medium containing compound every 9 to 10 days measured on third week by haemocytometric method; format: functional; outline: as §1
Trypanosoma cruzi [10] = assay: Trypanocidal activity against Trypanosoma cruzi RA tripamastigote bloodstream forms isolated from infected CF1 mouse blood after 24 hrs by haemocytometric method; format: functional
Outline: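 RA strain bloodstream trypomastigotes taken from CF1 mouse blood at parasitaemia peak (day 5 p.i.) and diluted in medium to 1.5×10⁶/ml. Exposed in duplicate to 125–1000 μM compound at 4 °C for 24 h. Viable parasites counted in a haemocytometer; % lysis computed against untreated control. IC50 obtained from log %L against log concentration.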

Trypanosoma cruzi [11] = assay: Trypanocidal activity against Trypanosoma cruzi RA tripamastigote bloodstream forms infected in Balb/c mouse assessed as reduction in circulating parasite level in acute phase at 100 mg/kg, po administered on day 9 post infection for 5 consecutive days; format: functional, organism-based; outline: as §2
[12] = Cytotoxicity against mouse RAW cells assessed as reduction in cell viability after 24 hrs by MTT assay; format: cell-based
Outline: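 RAW cells, 1x10⁵ per well, exposed to 125–1000 μM compound for 24 h at 37 °C, 5% CO₂; MTT added at 1.5 mg/mL final for 4 h, formazan dissolved in 1% SDS/0.01 M HCl, absorbance at 540 nm. CC50 obtained by linear regression of log OD against log concentration. Run in duplicate.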

[13] = in the assay text read “day 18 post infection relative” for “day 35 post infection relative”

In the case of `O=C(Cn1ccnc1/N=N/c1ccc(Cl)c(Cl)c1)N1CCCC1`, the Activity (Trypanosoma cruzi [1]) is reported as “inactive”.

With `O=C(Cn1ccnc1/N=N/c1ccc(C(F)(F)F)cc1)N1CCOCC1` the Activity (Trypanosoma cruzi [1]) was “inactive”.

In the case of `COc1ccc(/N=N/c2nccn2CC(=O)N2CCOCC2)c([N+](=O)[O-])c1`, the Activity (Trypanosoma cruzi [1]) is reported as “inactive”.

For `O=C(Cn1ccnc1[N+](=O)[O-])NCc1ccccc1` [BENZNIDAZOLE], the Time (Trypanosoma cruzi [2]) was 3 days, the Activity (Trypanosoma cruzi [3]) was “Active” and the survival at 100 mg/kg (Trypanosoma cruzi [4]) was 100%. The Activity (Trypanosoma cruzi [5]) was “Active”, the Activity (Trypanosoma cruzi [6]) was “Active” and the Activity (Trypanosoma cruzi [7]) was “Active”. For the same molecule, the Activity (Trypanosoma cruzi [8]) was 25 ×10⁶ /ml and the Activity (Trypanosoma cruzi [9]) was “Active”.

For `O=C(Cn1ccnc1/N=N/c1ccc(C(F)(F)F)cc1)NC1CCCCC1`, the Activity (Trypanosoma cruzi [1]) was “inactive”.

`CN(C)c1ccc(C(=C2C=CC(=[N+](C)C)C=C2)c2ccc(N(C)C)cc2)cc1` [GENTIAN VIOLET] gave an IC50 (Trypanosoma cruzi [10]) of 2.8 µM.

With `O=C(Cn1ccnc1/N=N/c1ccc([N+](=O)[O-])cc1)N1CCOCC1` the Activity (Trypanosoma cruzi [1]) was “inactive”.

With `O=C(Cn1ccnc1/N=N/c1ccc([N+](=O)[O-])cc1)N1CCCC1` the Activity (Trypanosoma cruzi [1]) was “inactive”.

In the case of `O=C(Cn1ccnc1/N=N/c1ccc([N+](=O)[O-])cc1)NC1CCCCC1`, the Activity (Trypanosoma cruzi [1]) is reported as “inactive”.

In the case of `NC(CCCCNC(=O)Cn1ccnc1/N=N/c1ccc([N+](=O)[O-])cc1)C(=O)O` (configuration not stated), the Activity (Trypanosoma cruzi [1]) is reported as “inactive”.

With `COc1ccc(/N=N/c2nccn2CC(=O)NC2CCCCC2)c([N+](=O)[O-])c1` the Activity (Trypanosoma cruzi [1]) was “inactive”.

For `O=C(Cn1ccnc1/N=N/c1ccc(Cl)cc1)N1CCCC1`, the Activity (Trypanosoma cruzi [1]) was “inactive”.

For `O=C(Cn1ccnc1/N=N/c1ccc(C(F)(F)F)cc1)N1CCCC1`, the Activity (Trypanosoma cruzi [1]) was “inactive”.

In the case of `O=C(Cn1ccnc1/N=N/c1ccc([N+](=O)[O-])cc1)N1CCCCC1`, the Time (Trypanosoma cruzi [2]) is reported as 4 days, the Activity (Trypanosoma cruzi [11]) is reported as “Active” and the Activity (Trypanosoma cruzi [3]) is reported as “Active”. For the same molecule, the survival at 100 mg/kg (Trypanosoma cruzi [4]) was 67%, the Activity (Trypanosoma cruzi [5]) was “Active” and the Activity (Trypanosoma cruzi [6]; [13]) was 71%. For the same molecule, the IC50 (Trypanosoma cruzi [10]) was 645 µM, the Time (Trypanosoma cruzi [7]) was 9 to 12 days and the Activity (Trypanosoma cruzi [8]) was 20 ×10⁶ /ml. For the same molecule, the Activity (Trypanosoma cruzi [9]) was 5 - 6 ×10⁶ /ml and the CC50 at 24 h [12] was 206 µM.

In the case of `O=C(Cn1ccnc1/N=N/c1ccc(C(F)(F)F)cc1)N1CCCCC1`, the Activity (Trypanosoma cruzi [11]) is reported as “Active”, the Activity (Trypanosoma cruzi [3]) is reported as “Active” and the survival at 100 mg/kg (Trypanosoma cruzi [4]) is reported as 67%. For the same molecule, the Activity (Trypanosoma cruzi [5]) was “Active”, the Activity (Trypanosoma cruzi [6]; [13]) was 60% and the IC50 (Trypanosoma cruzi [10]) was 1080 µM. For the same molecule, the Time (Trypanosoma cruzi [7]) was 9 to 12 days, the Activity (Trypanosoma cruzi [9]) was 5 - 6 ×10⁶ /ml and the CC50 at 24 h [12] was 415 µM.

In the case of `COc1ccc(/N=N/c2nccn2CC(=O)N2CCCCC2)c([N+](=O)[O-])c1`, the Activity (Trypanosoma cruzi [1]) is reported as “inactive”.

In the case of `O=C(Cn1ccnc1/N=N/c1ccc(Cl)cc1)N1CCCCC1`, the Activity (Trypanosoma cruzi [1]) is reported as “inactive”.
